Measured values collected from several papers.
Lines come from different studies, so protocols differ.
ADORA1: Adenosine receptor A1 (ADORA1, Homo sapiens, UniProt P30542)
ache: Acetylcholinesterase (ache, Electrophorus electricus, UniProt O42275)
CARM1: Histone-arginine methyltransferase CARM1 (CARM1, Homo sapiens, UniProt Q86X55)

SMILES	target	assay	system	conditions	inhibition [%]
O[C@@H]1[C@H](O)CO[C@H]1n1cnc2c(NCc3cccc(F)c3)nc(Cl)nc21	ADORA1	ligand displacement, radioligand		10 µM, cell membranes	10
CC/C(=N\NC(=O)NCc1cccc(O)c1)c1ccc(O)c(C)c1O	Ribosomal protein S6 kinase beta-2 (RPS6KB2, Homo sapiens, UniProt Q9UBS0)	enzyme activity, inhibitor		0.1 µM	22.7
COc1cc2c(cc1OC)C(=O)N(CC1CCN(CC3CCNC3)CC1)C2 (centres unmarked)	ache	enzyme activity, inhibitor		1 µM	4.86
COc1cc(NC(C)=O)c(Cl)cc1C(=O)Nc1nccs1	ADORA1	cell-free assay		10 µM	25.2
COc1ccc2[nH]cc(/C=C/c3ccc(O)cc3)c2c1	Amyloid-beta precursor protein, monomer (APP, Homo sapiens, UniProt P05067)	amyloid aggregation, inhibitor, fluorescence		25 µM	44
O[C@@H]1[C@H](O)CO[C@H]1n1cnc2c(NCc3cccc(I)c3)nc(Cl)nc21	ADORA1	ligand displacement, radioligand		10 µM, cell membranes	< 10
COc1cc2c(cc1OC)C(=O)N(CC1CCN(Cc3ccccc3)CC1)C2	ache	enzyme activity, inhibitor		1 µM	20.4
CCN1CCN(Cc2ccc(NC(=O)c3ccc(C)c(Oc4ccnc5[nH]ccc45)c3)cc2C(F)(F)F)CC1	Serine/threonine-protein kinase/endoribonuclease IRE1 (ERN1, Homo sapiens, UniProt O75460)	target engagement in cells, inhibitor, chemoproteomics	Huh-7	1 µM	-16.7
O=C(c1ccc(F)cc1)N(Cc1ccccc1)C1CCCCC1	ADORA1	cell-free assay		10 µM	8
COc1cc2c(cc1OC)C(=O)N(Cc1cccc(N3CCCCC3)n1)C2	ache	enzyme activity, inhibitor		1 µM	18.8
Nc1ncnc2c1ncn2[C@@H]1O[C@H](CSCCNC(=O)NCc2ccccc2)[C@@H](O)[C@H]1O	CARM1	enzyme activity, inhibitor, radiometric		10 µM	> 95
COc1cc2c(cc1OC)C(=O)N(CC1CCN(Cc3cccnc3)CC1)C2	ache	enzyme activity, inhibitor		1 µM	-0.52
CCN(c1cc(C#CCN2CCOCC2)cc(C(=O)NCc2c(C)cc(C)[nH]c2=O)c1C)[C@H]1CC[C@H](N(C)CCOC)CC1	CARM1	enzyme activity, inhibitor		1 µM	-3
COc1cc2c(cc1OC)C(=O)N(CC1CCNCC1)C2	ache	enzyme activity, inhibitor		1 µM	2.49
O[C@@H]1[C@H](O)CO[C@H]1n1cnc2c(NCc3cccc(Br)c3)nc(Cl)nc21	ADORA1	ligand displacement, radioligand		10 µM, cell membranes	< 10
COc1cc2c(cc1OC)C(=O)N(Cc1ccncc1)C2	ache	enzyme activity, inhibitor		1 µM	2.62
O=C1N=C(N2CCCCN2)S/C1=C\c1ccc(F)cc1O	Neuromedin-K receptor (TACR3, Homo sapiens, UniProt P29371)	ligand displacement, radioligand		10 µM	< 10
O=C(NC1C2CCN(CC2)C1Cc1cccnc1)c1cc2ccccc2o1 (centres unmarked)	5-hydroxytryptamine receptor 3A (Htr3a, Mus musculus, UniProt P23979)	ligand displacement, radioligand		10 µM	59
c1cc2cc(C3=NCCN3)ccc2cc1C1=NCCN1	Rac GTPase-activating protein 1 (Homo sapiens, UniProt Q9H0H5)	enzyme activity, inhibitor, ADP detection		10 µM	50.4
C1=CSC(=C2SC=CS2)S1	Ubiquitin carboxyl-terminal hydrolase 5 (USP5, Homo sapiens, UniProt P45974)	enzyme activity, inhibitor		17 µM	54
